Reference: ChEMBL document CHEMBL4396904, “Design, Synthesis, and Anti-HBV Activity of New Bis(l-amino acid) Ester Tenofovir Prodrugs” (ACS Med Chem Lett, 2019)
Calls of active or inactive are those of the source. The rule behind the calls is not given here.

Key:
Hepatitis B virus [1] = assay: Antiviral activity against HBV infected in human HepG2.2.15 cells assessed as reduction in cytoplasmic DNA synthesis by reed and munch method; type: functional, organism-based
Method in brief: (§1)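 HepG 2.2.15 cells; IC50 is the concentration giving 50% inhibition of cytoplasmic HBV-DNA synthesis; CC50 comes from a CPE (cytopathic effect) cytotoxicity assay in the same cells. Both were derived by the Reed & Muench method, and each experiment was run at least twice separately. SI = CC50/IC50.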

[2] = Cytotoxicity against human HepG2.2.15 cells infected with HBV; type: cell-based, HepG2 2.2.15; method in brief: as §1
[3] = Selectivity index, ratio of CC50 for human HepG2.2.15 cells to IC50 for HBV infected in human HepG2.2.15 cells; type: toxicity, cell-based; conditions: read-out: Ratio CC50/IC50; method in brief: as §1
Rattus norvegicus [4] = assay: Ratio of compound oral bioavailability in Sprague-Dawley rat at 45.5 mg/kg administered as single dose to TDF oral bioavailability in Sprague-Dawley rat at 44.3 mg/kg administered as single dose by HPLC analysis; type: ADME, organism-based; conditions: in vivo
Method in brief: (§2)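 SD rats received a single oral dose at equimolar […] (TFV 20 mg/kg); intravenous TFV was given at 5 mg/kg. PK parameters were derived from plasma TFV, including oral bioavailability F; n = 3 per group.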

HBV genotype D [5] = assay: Antiviral activity against HBV genotype D hydrodynamically infected as pHBV1.3 mer plasmid carrying viral genome in C57BL/6 mouse assessed as log10 reduction in serum viral DNA level at 0.10 to 0.50 mmol/kg/day, po via gavage administered as twice daily dosage and measured on day 4 post treatment by qRT-PCR analysis; type: functional, hepatitis B virus genotype D
Method in brief: (§3)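 C57BL/6 mice were hydrodynamically injected with HBV 1.3mer plasmid. From one day later (day 0), they were gavaged twice daily at […] or with vehicle; ETV was given orally once daily; n = 5-6 per group. Blood was taken at days 0, 2, 4 and 6, and serum HBV DNA was measured by real-time PCR. Body weight was recorded over 6 days of treatment. Significance was set against vehicle.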

Hepatitis B virus [6] = assay: Potency index, ratio of TFV IC50 to compound IC50 for antiviral activity against HBV infected in human HepG2.2.15 cells; type: functional
[7] = Toxicity against Pekin duck infected with HBV assessed as change in body weight at 0.1 to 0.4 mmol/kg, po twice daily for 14 days administered via gavage and measured every day during compound dosing; type: organism-based; conditions: anas platyrhynchos, in vivo, 336 h
Method in brief: (§4)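 DHBV-infected ducks, six per group, were gavaged twice daily at 0.1, 0.2 or […] or with vehicle (0.5% CMC-Na or water); 3TC was given orally once daily. Blood was collected at day 0 (pretreatment), day 7, day 14 and 3 days after cessation. Serum DHBV DNA was extracted and quantified by real-time PCR. Body weight was monitored during treatment. Comparison was against vehicle.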

HBV genotype D [8] = assay: Antiviral activity against HBV genotype D hydrodynamically infected as pHBV1.3 mer plasmid carrying viral genome in C57BL/6 mouse assessed as reduction in serum viral DNA level administered via oral gavage twice daily and measured upto 6 days post treatment by qRT-PCR analysis; type: functional, organism-based; conditions: hepatitis B virus genotype D; method in brief: as §3
Hepatitis B virus [9] = assay: Potency index, ratio of Lamivudine IC50 to compound IC50 for antiviral activity against HBV infected in human HepG2.2.15 cells; type: functional
Hepatitis B virus [10] = assay: Antiviral activity against HBV infected in pekin duck assessed as reduction in serum viral DNA level administered via oral gavage twice daily for 14 days and measured on day 14 post treatment and on day 3 after treatment cessation by qRT-PCR analysis; type: functional, organism-based; method in brief: as §4
Rattus norvegicus [11] = assay: Ratio of compound oral bioavailability in Sprague-Dawley rat at 45.5 mg/kg administered as single dose to TFV oral bioavailability in Sprague-Dawley rat at 20 mg/kg administered as single dose by HPLC analysis; type: ADME, organism-based; conditions: in vivo; method in brief: as §2
HBV genotype D [12] = assay: Antiviral activity against HBV genotype D hydrodynamically infected as pHBV1.3 mer plasmid carrying viral genome in C57BL/6 mouse assessed as reduction in serum viral DNA level at 0.1 to 1 mg/kg, po once daily and measured upto 6 days post treatment by qRT-PCR analysis; type: functional, organism-based; conditions: hepatitis B virus genotype D
Method in brief: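 C57BL/6 mice received the HBV 1.3mer plasmid by hydrodynamic tail-vein injection. From one day later they were dosed by oral gavage twice daily at […], with vehicle groups of 20% Kolliphor HS 15 or water; ETV was given once daily. There were 5-6 mice per group. Serum HBV DNA was measured by real-time PCR on days 0, 2, 4 and 6, and body weight was tracked over the 6 days.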

[13] = Toxicity against C57BL/6 mouse hydrodynamically infected with pHBV1.3 mer plasmid carrying HBV genotype D assessed as change in body weight at 0.1 to 1 mg/kg, po once daily and measured upto 6 days post treatment; type: organism-based; conditions: in vivo, 144 h
[14] = Cmax in Sprague-Dawley rat at 20 mg/kg, po administered as single dose and measured after 0.25 to 24 hrs by HPLC analysis; type: ADME, organism-based; parameters: dose 20 mg/kg, route oral; conditions: in vivo
Method in brief: (§5)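 Male/female unspecified SD rats, n = 3 per group, received a single dose of TFV at 20 mg/kg by mouth or 5 mg/kg intravenously. Prodrugs were given orally at an equimolar […]. PK parameters were calculated for the released TFV and reported as means.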

[15] = AUC(0 to infinity) in Sprague-Dawley rat at 5 mg/kg, iv; type: ADME, organism-based; parameters: dose 5 mg/kg, route intravenous, time infinity; conditions: in vivo; method in brief: as §5
[16] = Tmax in Sprague-Dawley rat at 20 mg/kg, po administered as single dose and measured after 0.25 to 24 hrs by HPLC analysis; type: ADME, organism-based; conditions: in vivo; method in brief: as §5
[17] = Oral bioavailability in Sprague-Dawley rat at 20 mg/kg administered as single dose and measured after 0.25 to 24 hrs by HPLC analysis; type: ADME, organism-based; conditions: in vivo; method in brief: as §5
[18] = AUC(0 to infinity) in Sprague-Dawley rat at 20 mg/kg, po administered as single dose and measured after 0.25 to 24 hrs by HPLC analysis; type: ADME, organism-based; parameters: dose 20 mg/kg, time infinity, route oral; conditions: in vivo; method in brief: as §5
[19] = Half-life in Sprague-Dawley rat at 5 mg/kg, iv; type: ADME, organism-based; conditions: in vivo; method in brief: as §5
[20] = Half-life in Sprague-Dawley rat at 20 mg/kg, po administered as single dose and measured after 0.25 to 24 hrs by HPLC analysis; type: ADME, organism-based; conditions: in vivo; method in brief: as §5
[21] = Clearance in Sprague-Dawley rat at 5 mg/kg, iv; type: ADME, organism-based; conditions: in vivo; method in brief: as §5
Hepatitis B virus [22] = assay: Antiviral activity against HBV infected in pekin duck assessed as reduction in serum viral DNA level at 0.4 mmol/kg, po once daily for 14 days and measured on days 7, 14 post treatment and on day 3 after treatment cessation by qRT-PCR analysis; type: functional, organism-based
[23] = Toxicity against Pekin duck infected with HBV assessed as change in body weight at 0.2 to 0.4 mmol/kg, […] for 14 days and measured every day during compound dosing; type: organism-based; conditions: anas platyrhynchos, in vivo, po, 336 h
Method in brief: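 DHBV-infected ducks, six per group, were gavaged twice daily at 0.1, 0.2 or […], with vehicle groups of 0.5% CMC-Na or water; 3TC was given orally once daily. Serum DHBV DNA was measured by real-time PCR on days 0, 7 and 14 and 3 days after dosing stopped, and body weight was monitored. Data are mean ± SD.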

CC(C)[C@H](N)C(=O)OCOP(=O)(CO[C@H](C)Cn1cnc2c(N)ncnc21)OCOC(=O)[C@@H](N)C(C)C.Cl
IC50 (Hepatitis B virus [1]): 0.71 µM
CC50 [2]: 57.3 µM
selectivity ratio [3]: 80
Ratio (Rattus norvegicus [4]): 3
log(activity) (HBV genotype D [5]): 1.1
Ratio IC50 (Hepatitis B virus [6]): 22
Activity [7]: Non-Toxic
inhibition (HBV genotype D [8]): Dose-dependent effect
Ratio IC50 (Hepatitis B virus [9]): 3
inhibition (Hepatitis B virus [10]): Dose-dependent effect
Ratio (Rattus norvegicus [11]): 7

C=C1[C@H](CO)[C@@H](O)C[C@@H]1n1cnc2c(=O)[nH]c(N)nc21.O [ENTECAVIR]
inhibition (HBV genotype D [12]): Active
Activity [13]: Non-Toxic

C[C@H](Cn1cnc2c(N)ncnc21)OCP(=O)(O)O [TENOFOVIR ANHYDROUS]
IC50 (Hepatitis B virus [1]): 16 µM
CC50 [2]: 435 µM
Cmax [14]: 207 ng/mL
selectivity ratio [3]: 27
AUC(0-inf) [15]: 15800 ng·h/mL
Tmax [16]: 0.833 h
bioavailability [17]: 1.41%
AUC(0-inf) [18]: 888 ng·h/mL
half-life [19]: 10.2 h
half-life [20]: 3.56 h
clearance [21]: 5.35 mL/min/kg

Nc1ccn([C@@H]2CS[C@H](CO)O2)c(=O)n1 [LAMIVUDINE]
IC50 (Hepatitis B virus [1]): 2.22 µM
CC50 [2]: > 218 µM
selectivity ratio [3]: > 98
inhibition (Hepatitis B virus [22]): Active
Activity [23]: Non-Toxic

CC(C)OC(=O)OCOP(=O)(CO[C@H](C)Cn1cnc2c(N)ncnc21)OCOC(=O)OC(C)C.O=C(O)/C=C/C(=O)O [TENOFOVIR DISOPROXIL FUMARATE]
IC50 (Hepatitis B virus [1]): 0.85 µM
CC50 [2]: 20.7 µM
selectivity ratio [3]: 24
log(activity) (HBV genotype D [5]): 1.7
Activity [7]: Non-Toxic
inhibition (Hepatitis B virus [10]): Dose-dependent effect

CC(C)C[C@H](N)C(=O)OCCCOP(=O)(CO[C@H](C)Cn1cnc2c(N)ncnc21)OCCCOC(=O)[C@@H](N)CC(C)C
IC50 (Hepatitis B virus [1]): 4.22 µM
CC50 [2]: 218 µM
selectivity ratio [3]: 47

CC(C)[C@H](N)C(=O)OCCCOP(=O)(CO[C@H](C)Cn1cnc2c(N)ncnc21)OCCCOC(=O)[C@@H](N)C(C)C
IC50 (Hepatitis B virus [1]): > 3.24 µM
CC50 [2]: 51.9 µM

CC[C@H](C)[C@H](N)C(=O)OCCCOP(=O)(CO[C@H](C)Cn1cnc2c(N)ncnc21)OCCCOC(=O)[C@@H](N)[C@@H](C)CC
IC50 (Hepatitis B virus [1]): > 49.6 µM
CC50 [2]: 315 µM

CC[C@H](C)[C@H](N)C(=O)OCCOP(=O)(CO[C@H](C)Cn1cnc2c(N)ncnc21)OCCOC(=O)[C@@H](N)[C@@H](C)CC
IC50 (Hepatitis B virus [1]): 12.2 µM
CC50 [2]: 294 µM
selectivity ratio [3]: 24

C[C@H](Cn1cnc2c(N)ncnc21)OCP(=O)(OCCOC(=O)[C@@H](N)Cc1ccccc1)OCCOC(=O)[C@@H](N)Cc1ccccc1
IC50 (Hepatitis B virus [1]): 2.93 µM
CC50 [2]: 315 µM
selectivity ratio [3]: 97

CC(C)C[C@H](N)C(=O)OCCOP(=O)(CO[C@H](C)Cn1cnc2c(N)ncnc21)OCCOC(=O)[C@@H](N)CC(C)C
IC50 (Hepatitis B virus [1]): > 13 µM
CC50 [2]: 218 µM

CC(C)[C@H](N)C(=O)OCCOP(=O)(CO[C@H](C)Cn1cnc2c(N)ncnc21)OCCOC(=O)[C@@H](N)C(C)C
IC50 (Hepatitis B virus [1]): 2.6 µM
CC50 [2]: 218 µM
selectivity ratio [3]: 84
